Experimental data published in ChEMBL document CHEMBL4428078, “Discovery of S3-Truncated, C-6 Heteroaryl Substituted Aminothiazine β-Site APP Cleaving Enzyme-1 (BACE1) Inhibitors” (J Med Chem, 2016).

Legend:
[1] = Metabolic stability in mouse liver microsomes assessed as compound remaining at 0.5 uM measured after 10 mins; type: ADME, Microsome; settings: read-out: Stability
Method in brief: (§1)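 Test compound at 0.5 µM incubated 10 min with mouse, rat or human liver microsomes. Read-out is percent of parent compound remaining.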

[2] = Plasma concentration in mouse at 30 mg/kg, po measured after 3 hrs; type: ADME, organism-based
Method in brief: (§2)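 Young mice given a single oral dose of 30 mg/kg. Total brain and plasma drug levels were measured 3 h post-dose and the brain/plasma ratio derived.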

[3] = Metabolic stability in rat liver microsomes assessed as compound remaining at 0.5 uM measured after 10 mins; type: ADME, Microsome; settings: read-out: Stability; method in brief: as §1
Beta-secretase 1 = Beta-secretase 1 (Homo sapiens, UniProt P56817); assay: Inhibition of BACE1 in human H4 cells expressing swedish mutant APP751 assessed as reduction in amyloid beta level measured after 19 hrs; type: cell-based
[4] = Drug uptake in mouse brain at 30 mg/kg, po measured after 3 hrs; type: ADME, organism-based; settings: read-out: Drug uptake; method in brief: as §2
[5] = Ratio of drug level in brain to plasma of mouse at 30 mg/kg, po measured at 3 hrs post dose; type: ADME, organism-based; settings: read-out: BPR; method in brief: as §2
[6] = Metabolic stability in human liver microsomes assessed as compound remaining at 0.5 uM measured after 10 mins; type: ADME, Microsome; settings: read-out: Stability; method in brief: as §1
Mus musculus = assay: In vivo inhibition of BACE1 in mouse assessed as reduction in brain amyloid beta level at 30 mg/kg, po measured after 3 hrs by ELISA relative to control; type: functional
Method in brief: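 Young mice dosed orally at 30 mg/kg. Brain Aβ was measured 3 h post-dose and expressed as percent reduction.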

[7] = Ratio of fraction unbound in rat plasma to IC50 for BACE1 in human H4 cells expressing swedish mutant APP751; type: ADME, cell-based
Rattus norvegicus [8] = assay: In vivo inhibition of BACE1 in po dosed rat assessed as reduction in brain amyloid beta40 level measured after 5 hrs by ELISA relative to control
[9] = Fraction unbound in human plasma; type: ADME, cell-free
Method in brief: (§3)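 Unbound fraction of drug determined in human, rat and mouse plasma, reported as percent unbound.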

[10] = Oral bioavailability in rat at 10 mg/kg measured after 5 hrs; type: ADME, organism-based; settings: in vivo
Method in brief: (§4)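 Rat IV/PO pharmacokinetics with a 2 mg/kg IV bolus and a 10 mg/kg oral dose. […] Oral bioavailability is calculated from the IV and PO AUC values.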

[11] = Plasma concentration in rat at 3 mg/kg, po measured after 5 hrs; type: ADME, organism-based
Method in brief: (§5)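 Female rats dosed orally in PEG-400:EtOH:Tween 80 (84:15:1) at 1, 3 or 10 mg/kg. Plasma and brain were collected 5 h post-dose, N=5 rats/dose. Total drug concentrations were determined and the brain/plasma ratio calculated. Values are means with SD.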

[12] = Plasma concentration in rat at 10 mg/kg, po measured after 5 hrs; type: ADME, organism-based; method in brief: as §5
Rattus norvegicus [13] = assay: In vivo inhibition of BACE1 in po dosed rat assessed as reduction in brain amyloid beta42 level measured after 5 hrs by ELISA
[14] = Ratio of drug level in brain to plasma of rat at 1 mg/kg, po measured at 5 hrs post dose; type: ADME, organism-based; settings: read-out: BPR; method in brief: as §5
Cytochrome P450 1A2 = biological target: T1, Cytochrome P450 1A2 (Homo sapiens, UniProt P05177); assay: Inhibition of recombinant human CYP1A2 preincubated for 10 mins followed by addition of CEC as substrate measured after 45 mins; type: ADME
T1 sequence (P05177 whole entry): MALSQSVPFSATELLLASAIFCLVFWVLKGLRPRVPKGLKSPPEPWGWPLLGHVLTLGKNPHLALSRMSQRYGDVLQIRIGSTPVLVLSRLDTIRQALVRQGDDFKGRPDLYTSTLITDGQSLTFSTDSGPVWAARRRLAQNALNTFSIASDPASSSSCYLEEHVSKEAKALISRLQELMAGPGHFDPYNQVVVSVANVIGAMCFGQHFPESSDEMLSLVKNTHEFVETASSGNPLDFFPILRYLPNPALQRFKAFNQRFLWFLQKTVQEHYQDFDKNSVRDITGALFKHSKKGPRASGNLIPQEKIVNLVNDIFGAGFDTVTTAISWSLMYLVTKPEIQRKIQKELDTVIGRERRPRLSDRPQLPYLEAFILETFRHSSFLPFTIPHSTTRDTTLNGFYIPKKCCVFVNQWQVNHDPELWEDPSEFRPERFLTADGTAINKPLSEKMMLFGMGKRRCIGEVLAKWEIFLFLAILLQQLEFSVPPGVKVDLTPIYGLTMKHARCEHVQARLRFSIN
Method in brief: (§6)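 Inhibition of recombinant human CYP1A2, CYP2C9, CYP2C19, CYP2D6 and CYP3A4 enzymes, reported as IC50.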

Rattus norvegicus [15] = assay: In vivo inhibition of BACE1 in po dosed rat assessed as reduction in total amyloid beta level in brain measured after 5 hrs by ELISA relative to control
Cytochrome P450 2D6 = Cytochrome P450 2D6 (Homo sapiens, UniProt P10635); assay: Inhibition of recombinant human CYP2D6 preincubated for 10 mins followed by addition of AMMC as substrate measured after 45 mins; type: ADME; method in brief: as §6
[16] = Fraction unbound in rat plasma; type: ADME, cell-free; method in brief: as §3
Cytochrome P450 3A4 = Cytochrome P450 3A4 (Homo sapiens, UniProt P08684); assay: Inhibition of recombinant human CYP3A4 preincubated for 10 mins followed by addition of BFC as substrate measured after 45 mins; type: ADME; method in brief: as §6
[17] = Ratio of drug level in brain to plasma of rat at 10 mg/kg, po measured at 5 hrs post dose; type: ADME, organism-based; settings: read-out: BPR; method in brief: as §5
[18] = Drug uptake in rat brain at 3 mg/kg, po measured after 5 hrs; type: ADME, organism-based; settings: read-out: Drug uptake; method in brief: as §5
[19] = Drug uptake in rat brain at 1 mg/kg, po measured after 5 hrs; type: ADME, organism-based; settings: read-out: Drug uptake; method in brief: as §5
[20] = Fraction unbound in rat plasma at 1 to 10 mg/kg, po; type: ADME, organism-based; settings: in vivo
Rattus norvegicus [21] = assay: In vivo inhibition of BACE1 in po dosed rat assessed as reduction in brain amyloid beta42 level measured after 5 hrs by ELISA relative to control
[22] = Clearance in rat plasma at 2 mg/kg, iv administered as bolus or 10 mg/kg, po; type: ADME, organism-based
Method in brief: (§7)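 Rats given a 2 mg/kg IV bolus or 10 mg/kg orally for IV/PO pharmacokinetics. Clearance and volume of distribution come from the IV arm. Clearance is also expressed against rat hepatic blood flow.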

[23] = Fraction unbound in mouse plasma; type: ADME, cell-free; method in brief: as §3
Cytochrome P450 2C9 = Cytochrome P450 2C9 (Homo sapiens, UniProt P11712); assay: Inhibition of recombinant human CYP2C9 preincubated for 10 mins followed by addition of MFC as substrate measured after 45 mins; type: ADME; method in brief: as §6
[24] = Clearance in rat plasma at 2 mg/kg, iv administered as bolus or 10 mg/kg, po relative to hepatic blood flow; type: ADME, organism-based; settings: in vivo; method in brief: as §7
[25] = Drug uptake in rat brain at 10 mg/kg, po measured after 5 hrs; type: ADME, organism-based; settings: read-out: Drug uptake; method in brief: as §5
[26] = Cmax in rat at 10 mg/kg, po measured after 5 hrs; type: ADME, organism-based; parameters: dose 10 mg/kg, route oral; settings: in vivo; method in brief: as §4
[27] = Ratio of drug level in brain to plasma of rat at 3 mg/kg, po measured at 5 hrs post dose; type: ADME, organism-based; settings: read-out: BPR; method in brief: as §5
[28] = Volume of distribution in rat plasma at 2 mg/kg, iv administered as bolus or 10 mg/kg, po; type: ADME, organism-based; method in brief: as §7
Cytochrome P450 2C19 = Cytochrome P450 2C19 (Homo sapiens, UniProt P33261); assay: Inhibition of recombinant human CYP2C19 preincubated for 10 mins followed by addition of CEC as substrate measured after 45 mins; type: ADME; method in brief: as §6
[29] = Plasma concentration in rat at 1 mg/kg, po measured after 5 hrs; type: ADME, organism-based; method in brief: as §5

Beta-secretase 1, sequence (P56817 whole entry): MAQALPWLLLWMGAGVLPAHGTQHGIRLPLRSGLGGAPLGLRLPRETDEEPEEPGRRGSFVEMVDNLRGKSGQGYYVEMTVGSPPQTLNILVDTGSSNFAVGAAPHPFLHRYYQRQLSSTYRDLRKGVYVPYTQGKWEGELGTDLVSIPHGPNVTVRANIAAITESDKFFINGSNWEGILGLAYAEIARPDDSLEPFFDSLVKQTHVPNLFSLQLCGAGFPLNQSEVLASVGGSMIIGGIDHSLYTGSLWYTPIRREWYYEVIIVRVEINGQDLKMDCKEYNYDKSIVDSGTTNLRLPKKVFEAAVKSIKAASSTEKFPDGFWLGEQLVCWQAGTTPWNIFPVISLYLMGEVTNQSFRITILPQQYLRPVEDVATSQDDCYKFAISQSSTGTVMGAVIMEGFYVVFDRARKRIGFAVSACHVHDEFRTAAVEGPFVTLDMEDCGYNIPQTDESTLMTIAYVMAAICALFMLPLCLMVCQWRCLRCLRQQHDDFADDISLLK
Cytochrome P450 2D6, sequence (P10635 whole entry): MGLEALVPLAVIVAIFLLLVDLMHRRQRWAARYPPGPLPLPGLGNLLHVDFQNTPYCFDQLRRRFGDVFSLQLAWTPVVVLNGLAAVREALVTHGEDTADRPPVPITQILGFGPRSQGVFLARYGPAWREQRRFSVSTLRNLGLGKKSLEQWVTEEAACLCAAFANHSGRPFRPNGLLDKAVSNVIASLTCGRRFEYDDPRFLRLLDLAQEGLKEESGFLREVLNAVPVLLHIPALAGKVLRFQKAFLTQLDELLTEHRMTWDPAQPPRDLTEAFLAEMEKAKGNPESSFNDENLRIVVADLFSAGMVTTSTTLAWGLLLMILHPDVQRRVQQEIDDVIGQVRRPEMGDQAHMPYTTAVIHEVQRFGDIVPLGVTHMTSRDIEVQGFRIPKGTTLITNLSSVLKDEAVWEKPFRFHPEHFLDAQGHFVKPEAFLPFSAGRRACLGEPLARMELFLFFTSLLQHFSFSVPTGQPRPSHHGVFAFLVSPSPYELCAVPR
Cytochrome P450 2C9, sequence (P11712 whole entry): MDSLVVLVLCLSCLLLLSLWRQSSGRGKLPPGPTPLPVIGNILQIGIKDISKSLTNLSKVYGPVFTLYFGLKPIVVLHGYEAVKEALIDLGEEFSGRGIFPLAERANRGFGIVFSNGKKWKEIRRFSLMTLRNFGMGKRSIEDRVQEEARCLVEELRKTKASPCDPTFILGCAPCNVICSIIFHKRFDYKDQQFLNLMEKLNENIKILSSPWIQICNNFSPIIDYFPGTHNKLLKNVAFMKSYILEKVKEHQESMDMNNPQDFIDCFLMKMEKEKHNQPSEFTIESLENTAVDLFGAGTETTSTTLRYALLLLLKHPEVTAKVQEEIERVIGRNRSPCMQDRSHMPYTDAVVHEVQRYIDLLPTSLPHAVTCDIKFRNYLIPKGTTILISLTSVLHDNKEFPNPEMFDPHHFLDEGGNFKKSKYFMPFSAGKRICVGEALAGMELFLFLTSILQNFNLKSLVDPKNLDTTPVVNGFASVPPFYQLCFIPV
Cytochrome P450 2C19, sequence (P33261 whole entry): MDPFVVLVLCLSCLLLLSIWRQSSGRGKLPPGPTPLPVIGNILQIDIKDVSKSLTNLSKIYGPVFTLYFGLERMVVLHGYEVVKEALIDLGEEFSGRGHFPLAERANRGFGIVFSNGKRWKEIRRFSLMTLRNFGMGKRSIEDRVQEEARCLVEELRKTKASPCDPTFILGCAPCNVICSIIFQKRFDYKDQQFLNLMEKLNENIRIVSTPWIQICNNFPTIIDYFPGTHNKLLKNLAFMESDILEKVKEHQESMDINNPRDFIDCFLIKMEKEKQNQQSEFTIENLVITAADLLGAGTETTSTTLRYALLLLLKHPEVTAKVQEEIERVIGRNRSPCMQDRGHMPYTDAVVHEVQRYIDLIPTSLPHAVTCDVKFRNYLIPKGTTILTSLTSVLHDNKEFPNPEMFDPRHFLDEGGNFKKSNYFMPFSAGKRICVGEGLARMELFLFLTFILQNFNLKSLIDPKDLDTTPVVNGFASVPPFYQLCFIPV
Cytochrome P450 3A4, sequence (P08684 whole entry): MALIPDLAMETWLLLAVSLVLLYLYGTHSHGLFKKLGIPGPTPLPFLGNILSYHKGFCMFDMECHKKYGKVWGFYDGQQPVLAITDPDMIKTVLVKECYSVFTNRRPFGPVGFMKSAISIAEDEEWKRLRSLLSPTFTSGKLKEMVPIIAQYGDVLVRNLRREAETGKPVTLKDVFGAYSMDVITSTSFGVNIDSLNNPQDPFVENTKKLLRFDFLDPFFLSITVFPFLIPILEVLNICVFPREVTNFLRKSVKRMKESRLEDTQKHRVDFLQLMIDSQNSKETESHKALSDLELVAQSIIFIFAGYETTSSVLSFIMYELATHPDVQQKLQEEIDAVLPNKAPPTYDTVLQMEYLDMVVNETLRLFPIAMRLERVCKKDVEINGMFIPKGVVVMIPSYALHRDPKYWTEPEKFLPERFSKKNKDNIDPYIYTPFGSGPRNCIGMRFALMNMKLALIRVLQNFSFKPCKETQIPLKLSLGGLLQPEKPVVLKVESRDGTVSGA

In the case of `Cn1nccc1[C@@H]1C[C@@](C)(c2ccc(F)cc2F)N=C(N)S1`, the remaining at 10 min, 0.5 µM [1] is reported as 72%, the concentration at 3 h [2] is reported as 4.3 µM and the remaining at 10 min, 0.5 µM [3] is reported as 78%. It also gave an IC50 (Beta-secretase 1) of 0.35 µM, a concentration at 3 h [4] of 4.3 µM and a Kp at 3 h [5] of 1.3. It also gave a remaining at 10 min, 0.5 µM [6] of 70% and an inhibition in vivo at 30 mg/kg (Mus musculus) of 62%.

In the case of `Cc1nocc1[C@@H]1C[C@@](C)(c2ccc(F)cc2F)N=C(N)S1`, the remaining at 10 min, 0.5 µM [1] is reported as 80%, the remaining at 10 min, 0.5 µM [3] is reported as 77% and the IC50 (Beta-secretase 1) is reported as 0.3 µM. For the same compound, the remaining at 10 min, 0.5 µM [6] was 65%.

With `C[C@@]1(c2ccc(F)cc2F)C[C@@H](c2cncnc2)SC(N)=N1` the Ratio [7] was 6, the inhibition (Rattus norvegicus [8]) was “Dose-dependent effect” and the fraction unbound [9] was 0.37. For the same compound, the bioavailability [10] was over 100%, the concentration at 5 h [11] was 1.8 µM and the concentration at 5 h [12] was 6.6 µM. The EC50 (Rattus norvegicus [13]) was 3.8 µM, the Kp at 5 h [14] was 2.8 and the IC50 (Cytochrome P450 1A2) was over 20 µM. For the same compound, the remaining at 10 min, 0.5 µM [1] was 68%, the inhibition (Rattus norvegicus [15]) was “Dose-dependent effect” and the concentration at 3 h [2] was 6.7 µM. It also gave an IC50 (Cytochrome P450 2D6) of over 20 µM, a fraction unbound [16] of 0.48 and an IC50 (Cytochrome P450 3A4) of over 20 µM. It also gave a Kp at 5 h [17] of 1.8, a concentration at 5 h [18] of 2.8 µM and a remaining at 10 min, 0.5 µM [3] of 95%. The IC50 (Beta-secretase 1) was 0.31 µM, the concentration at 5 h [19] was 2.3 µM and the “Cp(f)” value [20] was 1.8 µM. The inhibition (Rattus norvegicus [21]) was “Dose-dependent effect”, the clearance [22] was 12 mL/min/kg and the fraction unbound [23] was 0.42. The IC50 (Cytochrome P450 2C9) was over 20 µM, the concentration at 3 h [4] was 6.7 µM and the CL [24] was 20%. It also gave a concentration at 5 h [25] of 12 µM, a Cmax [26] of 3.7 µM and a Kp at 5 h [27] of 1.8. For the same compound, the Vd [28] was 8.2 L/kg, the IC50 (Cytochrome P450 2C19) was 9 µM and the Kp at 3 h [5] was 1.8. The remaining at 10 min, 0.5 µM [6] was 90% and the concentration at 5 h [29] was 0.82 µM.

`Cc1onc(-c2ccc(F)cc2)c1[C@@H]1C[C@@](C)(c2ccc(F)cc2F)N=C(N)S1` showed a remaining at 10 min, 0.5 µM [1] of 23%, a remaining at 10 min, 0.5 µM [3] of 35% and an IC50 (Beta-secretase 1) of 0.32 µM. For the same compound, the remaining at 10 min, 0.5 µM [6] was 24%.
